Screening results (PubChem BioAssay)
BB579 growth dn: growth inhibitors of yeast BB579 in restrictive medium, primary screen, yeast lifespan-shortening project, S. cerevisiae; actives 0.51% (n = 140,000); inhibition, % at 10 µM; OD615, 48 h;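 active = inhibition above a set limit, 3 SD over the mean compound inhibition, cut at about 44% in these data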
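test system = yeast BB579 (DeaD) | buffer or medium = restrictive CSMM-D medium | doses = single compound dose of 10 µM, 0.25% DMSO final | times = 4 h preincubation and 48 h exposure at 30 °C | technique = culture absorbance at 615 nm | benchmarks = amphotericin B 10 µg/mL, positive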
TNAP inh noacc: human TNAP enzyme inhibitors, primary screen, biochemical, luminescent, no phosphate acceptor, uHTS. Alkaline phosphatase, tissue-nonspecific isozyme (Homo sapiens), P05186. purified TNAP, CDP-star luminescence, 30 min. inhibition, % at 20 µM. actives 0.26% (n = 200,000). AID 1012, 2008;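 active = tissue-nonspecific alkaline phosphatase inhibition above about 50% at 20 µM in the single-dose screen, limit read from the data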
Target sequence (P05186 whole entry, looked up): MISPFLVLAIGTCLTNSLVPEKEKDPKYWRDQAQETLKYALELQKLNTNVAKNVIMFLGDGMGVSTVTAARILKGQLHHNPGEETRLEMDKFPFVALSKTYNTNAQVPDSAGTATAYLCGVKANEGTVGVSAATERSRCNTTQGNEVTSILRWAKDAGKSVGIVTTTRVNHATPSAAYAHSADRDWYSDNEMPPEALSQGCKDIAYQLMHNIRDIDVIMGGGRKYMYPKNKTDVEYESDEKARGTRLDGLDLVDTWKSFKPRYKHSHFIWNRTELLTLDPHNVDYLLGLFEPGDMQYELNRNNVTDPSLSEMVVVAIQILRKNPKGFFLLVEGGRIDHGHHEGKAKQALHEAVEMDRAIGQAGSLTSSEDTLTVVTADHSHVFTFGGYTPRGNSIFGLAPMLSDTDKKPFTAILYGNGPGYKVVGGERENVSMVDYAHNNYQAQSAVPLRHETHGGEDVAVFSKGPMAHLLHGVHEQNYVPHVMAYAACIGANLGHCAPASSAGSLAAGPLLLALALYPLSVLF
RAM network inh: inhibitors of the yeast RAM network, primary screen, dse1pr::URA3 reporter, 5-FOA selection. S. cerevisiae dse1pr::URA3 reporter, 5-FOA growth OD615, 2 d; analog-sensitive cbk1-as2 kinase mutant strain. inhibition, % at 50 µM. actives 1.8% (n = 190,000). AID 868, 2007;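 active = inhibition above a set limit, 3 SD over mean compound inhibition, cut at about 8.4% in these data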;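 note: inhibition rescues growth on 5-FOA so higher OD means more RAM inhibition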
TNAP act hi DEA: TNAP activators at high phosphate acceptor level, primary screen, biochemical, luminescence, uHTS; 200,000 tested, under 10 active; activation factor at 20 µM; Alkaline phosphatase, tissue-nonspecific isozyme (Homo sapiens), P05186; purified TNAP, CDP-star luminescence, 1 M DEA, 30 min; active compounds read high; 0 = EDTA background, 1 = DMSO-only activity;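 active = activation factor at least 2 at 20 µM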
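Measured by: Luminescent substrate turnover signal | Test system: Human TNAP | Input: TNAP 1/800 final | Dosing: 20 µM single point | Schedule: 30 min, room temperature | Controls: EDTA wells as negative control, DMSO wells as positive control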
TNAP inh hiacc: human TNAP enzyme inhibitors, primary screen, biochemical, luminescent, high phosphate acceptor level, uHTS. Alkaline phosphatase, tissue-nonspecific isozyme (Homo sapiens), P05186. purified TNAP, CDP-star luminescence, 1 M DEA. inhibition, % at 20 µM. actives 0.03% (n = 200,000);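 active = over 50% inhibition of tissue-nonspecific alkaline phosphatase at 20 µM in the single-dose screen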
Yeast lifespan up: compounds extending yeast replicative lifespan, primary screen, S. cerevisiae, OD615 | S. cerevisiae growth with nicotinamide; deaD strain in restrictive glucose medium | inhibition of the nicotinamide effect, % at 10 µM | actives 0.68% (n = 130,000);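 active = inhibition above a set limit, placed 3 SD over the median of all compounds, cut at about 26% in these data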
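Assay system: DeaD-strain S. cerevisiae. Medium: CSMM-D glucose medium, restrictive. Reagent: nicotinamide, 1.5 mM, co-present with compound. Compound: 10 µM single point, 0.25% DMSO. Schedule: culture preincubation 4 h, compound exposure 48 h, both 30 °C. Detection: absorbance at 615 nm.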
Numbers stand for hits; – = inactive; · = no result shown. Only some compounds are listed: those with a hit (about 2.8% of all), similar ones and a draw of the others.

SMILES	BB579 growth dn	TNAP inh noacc	RAM network inh	TNAP act hi DEA	TNAP inh hiacc	Yeast lifespan up
CS(=O)(=O)c1cnc(-c2ccccc2)nc1Oc1ccc(Cl)cc1	–	–	–	–	–	–
CN(C)S(=O)(=O)c1cc(NC(=O)COC(=O)Cc2ccc(Cl)cc2Cl)ccc1Cl	–	–	–	–	–	–
COc1ccccc1NS(=O)(=O)c1ccc(N/N=C(\C)C(C)C)c([N+](=O)[O-])c1	–	–	–	–	–	–
Cc1ccc(N(CCCCN2C(=O)c3ccccc3C2=O)C(=O)c2ccc(Cl)s2)cc1	–	–	–	–	–	–
COc1ccc(CCn2c(-c3ccc(C(C)(C)C)cc3)n[nH]c2=S)cc1OC	·	–	8.7	–	–	·
Cc1ccc(C(=O)OCC(=O)NCc2ccco2)cc1	–	–	–	–	–	56
c1ccc(-c2c(-c3ccccc3)n(Cc3ccco3)c3ncnc(NCCCn4ccnc4)c23)cc1	–	–	–	–	–	43.1
COc1ccc(OCC(=O)Nc2sc3c(c2C(=O)NCC2CCCO2)CCC3)cc1 (stereo unspecified)	–	–	9.0	–	–	–
COc1ccc(C(=O)NC(=S)NNC(=O)c2ccc(NC(=O)C(C)C)cc2)cc1	–	–	–	–	–	33.5
CCOC(=O)C1CCN(S(=O)(=O)c2ccc(-c3nc4ccccc4s3)s2)CC1	–	–	8.4	–	–	–
Cc1ccc2cc(C#N)c(SCC(=O)N3CCCc4ccccc43)nc2c1C	–	–	9.2	–	–	–
COc1ccc(-c2oc(/N=C/N3CCOCC3)c(C#N)c2-c2ccc(OC)cc2)cc1	–	–	9.1	–	–	–
CCOc1ccc2nc(-c3ccc(OC)c(OC)c3)cc(C(=O)O)c2c1	–	–	–	–	–	51
CN(CC(=O)N1CCc2ccccc21)S(=O)(=O)c1cccc2cccnc12	–	–	–	–	–	–
Cc1ccc2c(c1)C(O)(CC(=O)c1ccc(C)s1)C(=O)N2 (stereo unspecified)	·	–	–	–	–	·
Cc1ccc(C2=NN(C(=O)CCl)C(c3cccs3)C2)o1 (stereo unspecified)	–	–	–	–	–	35.3
O=C(/C=C/c1ccc2c(c1)OCO2)NCCSCc1ccc(Cl)cc1	–	–	–	–	–	–
O=C(O)c1cnn(-c2nc(-c3ccc(F)cc3)cs2)c1C(F)(F)F	·	–	–	–	–	·
COc1ccc(CNC(=O)C(c2ccc(C)cc2)N(Cc2cccs2)C(=O)c2ccc3c(c2)OCCO3)cc1 (stereo unspecified)	–	–	8.7	–	–	–
COc1ccc(C(C)C)cc1S(=O)(=O)N1CC(C)OC(C)C1 (stereo unspecified)	·	–	–	–	–	·
Cc1cc(NCCCn2ccnc2)n2nc(-c3ccc(Cl)cc3)cc2n1	·	–	–	–	–	·
O=C(c1ccccc1)C(Nc1ccccn1)c1ccccc1 (stereo unspecified)	·	–	–	–	–	·
Cc1oc(C)c2c(=O)ccc3c(c12)OC(N)=C(C#N)C3c1ccccc1 (stereo unspecified)	–	–	–	–	–	–
CCOC(=O)c1cccc(NC(=O)C(C)N2C(=O)c3ccccc3C2=O)c1 (stereo unspecified)	–	–	–	–	–	–
OCCC1CN(Cc2cn[nH]c2C2CCCCC2)CCN1C1CCCC1 (stereo unspecified)	·	–	–	–	–	·
O=C(OCC#CCSc1nnc(-c2ccc(Br)cc2)o1)c1ccco1	–	–	10	–	–	–
Cc1ccc(NC(=O)C(=O)NNC(=O)c2ccccc2C)cc1Cl	–	–	–	–	–	–
CCC(C)c1ccccc1NC(=O)Cc1coc2cc3c(cc12)CCC3 (stereo unspecified)	–	–	9.5	–	–	–
CCOC(=O)C1C(c2ccccc2)C(C(=O)OCC)C1c1ccccc1 (stereo unspecified)	–	–	–	–	–	·
